Test results as given in article PMC6824728 (International journal of pharmaceutics, 2019).

Experiments:
[1] = Tween 80-ethanol-water solution, room temperature; ref Naguib et al., 2016; cited from earlier work
[2] = ref Naguib et al., 2016; cited from earlier work
[3] = tested on: M-Wnt cells; experiment: In vitro cytotoxicity, MTT assay; format: cell-based, murine; conditions: 24 h of incubation
Method in brief: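 M-Wnt cells were grown in RPMI 1640 plus 1% Glutamax and seeded at 1,000 cells/well. After overnight attachment at 37°C, 5% CO2, they were treated for 24 h with graded concentrations of free compound (DMSO stock diluted in medium) or SLN formulation (dispersed in medium). Drug-free SLN, DMSO and medium controls were included. Survival was read by MTT.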

[4] = tested on: B16-F10 tumors; experiment: Histology; format: in vivo, C57BL/6 mice; conditions: tumors collected day 17; i.v. 50 mg/kg DHA-dFdC x 4
Method in brief: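 Female C57BL/6 mice (18–20 g, 6–8 weeks) received 5 × 10^5 B16-F10 cells s.c. in the right flank on day 0. They were randomized on day 7 and dosed i.v. every 3 days ×4 at 50 mg/kg. Free compound was given in Tween 80/ethanol/5% mannitol vehicle; SLNs were dispersed in 5% mannitol. Tumors were harvested day 17, formalin-fixed, embedded and H&E stained.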

[5] = tested on: B16-F10 tumor; experiment: Antitumor activity in mice with pre-established B16-F10 tumors; format: in vivo; conditions: B16-F10 s.c. tumors, i.v. 50 mg/kg DHA-dFdC on days 7, 10, 13, 16
[6] = tested on: B16-F10 cells; experiment: In vitro cytotoxicity, MTT assay; format: cell-based, murine; conditions: 48 h of incubation
Method in brief: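 B16-F10 cells were grown in DMEM and seeded at 4,000 cells/well. After overnight attachment at 37°C, 5% CO2, they were exposed for 48 h to graded concentrations of free compound (DMSO stock diluted in medium) or SLN formulation (dispersed in medium). Drug-free SLNs, DMSO and medium served as controls. Survival was read by MTT.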

[7] = 20°C; ref Kim and Hsieh, 2001; Wu and Hopkins, 1999; cited from earlier work

Compound	Half-life of DHA-dFdC in solution [1]	Intrinsic solubility in water [2]	IC50 [3] [nM]	Tumor histology (H&E) [4]	Tumor growth delay [5] [days]	IC50 [6] [nM]	Critical micelle concentration [7]
CC/C=C\C/C=C\C/C=C\C/C=C\C/C=C\C/C=C\CCC(=O)Nc1ccn([C@@H]2O[C@H](CO)[C@@H](O)C2(F)F)c(=O)n1 [DHA-dFdC, 4-(N)-docosahexaenoyl 2′, 2′-difluorodeoxycytidine]	~ 14 h	~ 25 μg/mL	2150	vascular collapse and necrotic areas	4	1810	
Tween 20							~ 1 % (w/v)
